# V1aR counter: agonists of human V1a receptor, primary screen, counter-screen for OXTR agonist project, fluorescence, CHO-V1R cells. Vasopressin V1a receptor (Homo sapiens), P37288. AID 2797, 2010. Fluo-8 calcium fluorescence, agonist mode; 0% DMSO, 100% 3 nM vasopressin. activation, % at 3 µM. 320,000 compounds, 0.25% hits;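 active means activation above the mean activation of all tested compounds plus 3 SD, per screening run, cut at about 20% in these data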;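 further: signal is peak over basal fluorescence ratio across a 100 second FLIPR read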
# OXTR potentiator: human OXTR potentiators, primary screen, fluorescence, CHO-OTR cells, Fluo-8 calcium. activation, % at 3 µM. Fluo-8 calcium fluorescence, potentiator mode; 0% = oxytocin EC15, 100% = EC100. AID 2445, 2010. 320,000 compounds, 0.061% hits. Oxytocin receptor (Homo sapiens), P30559;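 active means activation above that plate's cutoff, the mean activation of tested compounds plus 3 SD, cut at about 6.6% in these data, passing the limit was not always enough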;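 further: 100% uses oxytocin at 75 nM as the full agonist control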
# Target sequence (P30559 whole entry, looked up): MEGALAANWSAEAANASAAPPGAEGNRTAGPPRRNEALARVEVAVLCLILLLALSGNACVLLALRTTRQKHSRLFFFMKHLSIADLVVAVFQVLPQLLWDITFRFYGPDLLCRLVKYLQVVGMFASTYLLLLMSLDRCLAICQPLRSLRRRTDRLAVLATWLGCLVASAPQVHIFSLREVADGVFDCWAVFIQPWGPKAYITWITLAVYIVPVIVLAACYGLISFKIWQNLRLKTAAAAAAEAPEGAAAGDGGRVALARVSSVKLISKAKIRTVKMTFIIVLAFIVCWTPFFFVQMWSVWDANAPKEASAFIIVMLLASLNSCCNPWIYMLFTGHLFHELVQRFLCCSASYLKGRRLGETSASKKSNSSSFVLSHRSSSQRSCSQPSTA
#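 Assay system: CHO-OTR cells, human receptor / Also added: oxytocin at about EC15, sub-maximal agonist stimulus / Dosing: single dose, 3.0 µM nominal final compound concentration / Incubation: 6 min pre-incubation, 100 s read / Technique: Fluo-8 calcium dye fluorescence / Read-out: % activation vs EC15 and EC100 oxytocin / Benchmarks: EC15 oxytocin low, 75 nM oxytocin high / Replicates: singlicate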
# TRPN1 ag: zebrafish TRPN1 channel agonists, primary screen, cell-based, HEK293, calcium fluorescence. HEK293 zebrafish TRPN1-YFP, Fluo-8 calcium fluorescence; 100% = response to 87 µM carbachol. activation, % at 3 µM. transient receptor potential cation channel N1 (TRPN1/NompC), Danio rerio. 220,000 compounds, 0.18% hits;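 active means activation above its plate's cutoff, the mean activation of test wells on that plate plus 3 SD, cut at about 19% in these data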;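 further: 0% = DMSO alone and 100% = 87 µM carbachol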
#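 Material: zebrafish TRPN1-YFP in HEK293 cells; Doses: single test compound dose, 3 µM nominal, 0.3% DMSO; Timing: dye loading 1 h at 37 °C, then 30 min room temperature; Technique: intracellular calcium fluorescence with Fluo-8; Benchmarks: high carbachol 87 µM, low DMSO alone.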
# TRPML3 agonist: human TRPML3 channel agonists, primary screen, cell-based, HEK293 TRPML3-YFP, Fluo-8 calcium fluorescence, 3 µM; Mucolipin-3 (Homo sapiens), Q8TDD5; 100% = the carbachol control signal; activation, % at 3 µM; 220,000 compounds, 0.29% hits; AID 1448, 2008;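 active means activation above its plate's cutoff, the mean activation of the plate's test wells plus 3 SD, cut at about 12% in these data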;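 further: 0% = DMSO only wells and 100% = carbachol wells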
#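 Material: HEK293 cells stably carrying human TRPML3-YFP; compound dosing: single dose, 3 µM final nominal compound, 0.3% DMSO final; incubation: 1-h 37 °C dye load, 5-s basal, 120-s post-compound reads; technique: Fluo-8 intracellular calcium fluorescence, excitation 470-495 nm, emission 515-575 nm; read-out basis: percent activation from peak-to-basal fluorescence ratio, scaled between DMSO and carbachol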
# OXTR agonist: human OXTR agonists, primary screen, fluorescence, CHO-OTR cells, Fluo-8 calcium | Fluo-8 calcium fluorescence; normalized: DMSO 0%, oxytocin 100% | activation, % at 3 µM | 320,000 compounds, 0.32% hits | AID 2435, 2010;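 active means activation above the mean of all tested compounds plus 3 SD, cutoff set per screening run, cut at about 20% in these data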;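 further: peak over basal fluorescence ratio from a 100 s FLIPR kinetic read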
# V1aR agonist cf: V1a receptor agonists, calcium signal, confirmation, Fluo-8 calcium fluorescence, CHO-V1R cells; agonist; activation, % at 3 µM; shares compounds with V1aR counter; 180 compounds, 20% hits; AID 434964, 2010;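 active means average activation exceeds primary screen hit cutoff, cut at about 21% in these data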;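 further: peak over basal fluorescence ratio during a 100 s FLIPR read; 0% = DMSO only wells and 100% = 3 nM vasopressin wells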
# OXTR counter: human OXTR agonists, counter-screen for V1R agonist project, fluorescence, CHO-OTR cells, triplicate. 180 compounds, 10% hits. shares compounds with V1aR counter. activation, % at 3 µM. Fluo-8 calcium fluorescence;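 active means mean activation over three repeats above the cutoff from the earlier oxytocin receptor agonist screen, cut at about 20% in these data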;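 further: peak over minimum fluorescence ratio within a 100 second FLIPR read; 0% = DMSO only wells and 100% = oxytocin high control wells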
# Starred values were filed as active, the others as inactive; . = no result given; ! = a repeat was not active. The list is not random: actives were taken first. Their share in the collection is about 0.55%.
SMILES,V1aR counter,OXTR potentiator,TRPN1 ag,TRPML3 agonist,OXTR agonist,V1aR agonist cf,OXTR counter
CC(=O)Nc1ccc(N2CCN(c3ccc(C(F)(F)F)cn3)CC2)nc1,25*,-13,1,0,6,2,2
O=c1c2cc(NC(=S)NCCN3CCCCCC3)ccc2nc2n1CCCCC2,0,-4,-1,1,-1,.,.
CCCn1c(SCC(=O)Nc2cccc(F)c2)nc(O)cc1=O,26*,-12,.,.,8,0,0
COc1ccc(/C=N/NC(=O)c2nnn(-c3nonc3N)c2-c2cccc(OC)c2)cc1,26*,-5,.,.,16,25*,25*
O=C(Nc1nnc(-c2ccc3c(c2)CCCC3)o1)c1ccccc1,34*,-8,2,4,2,12,4
CCCCCCCCCCOC(=O)Cn1c(COc2ccc(OC)cc2)[n+](C)c2ccccc21,30*,-15,.,.,22*!,0,8
O=C(Nc1ccc(CN2CCOCC2)cc1)c1ccc(Cl)cc1,3,-1,.,.,2,.,.
N#C/C(=C(/O)CSc1ccccn1)c1nc2ccccc2s1,27*,-15,7,2,14,2,1
CCCCCCCCCCC[N+](C)(C)CC/C=C1/c2ccccc2Sc2ccc(Cl)cc21,38*,-13,.,.,1,11,17
Cc1ccc(NC(=O)CSC2=C(C#N)C(c3ccco3)CC(=O)N2)cc1 (centres undefined),2,-14,2,1,1,.,.
CC[N+]1=C(C)C(C)(C)c2cc(C)ccc21,23*,-4,11,4,14,5,3
CC1(CCc2ccc3c(c2)OCO3)NCCc2c1[nH]c1ccccc21 (centres undefined),30*,-16,.,.,16,10,22*
CCC1Sc2ccc(S(=O)(=O)Nc3ccc(OC)c(OC)c3)cc2NC1=O (centres undefined),6,-23,.,.,7,.,.
CCN1C(=S)SC(=O)C1=C1C=C(C)N(Cc2ccco2)C(C)=C1,24*,-25,8,6,19,23*,18
O=C(OCCN1C(=O)c2cccc3c(N4CCOCC4)ccc(c23)C1=O)c1ccccc1Cl,26*,-11,7,2,12,30*,42*
COc1ccc(CCNC(=O)C(NC(=O)OCc2ccccc2)C(C)C)cc1OC (centres undefined),-1,-6,1,0,-2,.,.
O=C(NCCCN1CCOCC1)C1CC(=O)N(c2ccccc2)C1 (centres undefined),6,-5,.,.,1,.,.
O=[N+]([O-])c1ccc(S(=O)(=O)Nc2ccc(-c3csc(-c4ccccc4)n3)cc2)cc1,0,-8,0,-1,0,.,.
CCOc1ccc(-c2nnc(SCC(=O)Nc3ccc4c(c3)c3ccccc3n4CC)n2N)cc1,0,-4,0,0,1,.,.
CC(C)=CCC[C@](C)(O[C@@H]1O[C@H](CO[C@@H]2O[C@H](CO)[C@@H](O)[C@H](O)[C@H]2O)[C@@H](O)[C@H](O)[C@H]1O)C1CC[C@]2(C)C1C(=O)CC1[C@@]3(C)CC[C@H](O[C@H]4O[C@@H](CO)[C@H](O)[C@@H](O)[C@@H]4O)C(C)(C)C3CC[C@]12C (some centres undefined),1,-2,.,.,1,.,.
COC(=O)C1=C(C)N(c2ccc(Cl)c(Cl)c2)C(=O)C1,-1,-10,0,1,-1,.,.
Cc1ccc(-c2ccc(=O)n(Cc3ccc(F)cc3)n2)cc1,22*,-16,.,.,5,2,-1
Cc1ccc(C)c(C(C)NC(=S)NCc2ccc(F)cc2)c1 (centres undefined),24*,-18,.,.,16,5,9
CCC[C@@H]1C[C@@H](C(=O)N[C@@H](C2O[C@H](SC)[C@H](O)[C@@H](O)[C@H]2O)[C@H](C)Cl)N(C)C1 (some centres undefined),43*,-2,0,1,1,4,1
O=C(Nc1cccnc1)c1ccc(COc2cc(Cl)ccc2Cl)o1,7,-22,0,0,4,.,.

# Screening data (PubChem)
